Assay results: ChEMBL document CHEMBL1938318, “Design, synthesis and evaluation of novel molecules with a diphenyl ether nucleus as potential antitubercular agents” (Bioorg Med Chem Lett, 2012)
Values after ≈ are worked out from the molar mass of the structure shown.

How the values were obtained:
[1] = Growth inhibition of human HepG2 cells at 20 uM after 48 hrs by MTT assay; format: cell-based; settings: read-out: GI
Procedure, shortened: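 Cells seeded at 2500/well, cultured 24 h, then exposed to compound at 20 μM for 48 h. MTT (20 μL of 5 mg/ml stock) added for 2.5 h at 37 °C. Supernatant removed, formazan dissolved in DMSO with 15–20 min shaking, absorbance read at 570 nm. Inhibitory rate is the mean of three independent experiments.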

[2] = tested on: Mycobacterium tuberculosis; assay: Antitubercular activity against Mycobacterium tuberculosis H37Rv after 7 to 11 days by microdilution method; format: functional
Procedure, shortened: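 M. tuberculosis H37Rv grown in Middlebrook 7H9 with OADC, diluted in 7H9-OADC to 10⁴ CFU/mL and added to serial compound dilutions in 96-well microdilution plates. Incubated at 37 °C in humidified incubator, growth scored visually. MIC = lowest concentration with growth similar to 10 CFU inoculum-only well; isoniazid positive control.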

| SMILES | inhibition at 48 h, 20 µM [1] | MIC [2] | MIC90 [2] |
| --- | --- | --- | --- |
| O=C(Cc1cccc(Oc2ccccc2)c1)Nc1ccc(F)c(F)c1 | 26.7% | 32 µg/mL (≈ 94.3 µM) | 8 µg/mL (≈ 23.6 µM) |
| O=C(Cc1cccc(Oc2ccccc2)c1)Nc1ccc(OC(F)(F)F)cc1 | 4.71% | 32 µg/mL (≈ 82.6 µM) | 16 µg/mL (≈ 41.3 µM) |
| O=C(Cc1cccc(Oc2ccccc2)c1)Nc1ccc(Br)cc1Cl | 12.8% | 32 µg/mL (≈ 76.8 µM) | 16 µg/mL (≈ 38.4 µM) |
| O=C(Cc1cccc(Oc2ccc(Cl)cc2)c1)Nc1cccc(Cl)c1 | 27.1% | 32 µg/mL (≈ 86 µM) | 16 µg/mL (≈ 43 µM) |
| O=C(Cc1cccc(Oc2ccccc2)c1)Nc1ccc(Cl)c(Cl)c1 | 7% | 4 µg/mL (≈ 10.7 µM) | – |
| O=C(Nc1cccc(Cl)c1)c1cccc(Oc2ccccc2)c1 | 7.07% | 32 µg/mL (≈ 98.8 µM) | 16 µg/mL (≈ 49.4 µM) |
| O=C(CCCc1cccc(Oc2ccccc2)c1)Nc1cccc(Cl)c1 | – | 32 µg/mL (≈ 87.5 µM) | 16 µg/mL (≈ 43.7 µM) |
| N#Cc1ccccc1NC(=O)Cc1cccc(Oc2ccccc2)c1 | 19.1% | 32 µg/mL (≈ 97.5 µM) | – |
| O=C(Cc1cccc(Oc2ccccc2)c1)NC(c1ccccc1)c1ccccc1 | 4.84% | 32 µg/mL (≈ 81.3 µM) | 8 µg/mL (≈ 20.3 µM) |
| COc1ccc(NC(=O)Cc2cccc(Oc3ccccc3)c2)c(OC)c1 | 4.11% | 32 µg/mL (≈ 88.1 µM) | – |
| COc1ccc2nc(NC(=O)Cc3cccc(Oc4ccccc4)c3)sc2c1 | 4.29% | 16 µg/mL (≈ 41 µM) | 8 µg/mL (≈ 20.5 µM) |
| O=C(Cc1cccc(Oc2ccccc2)c1)Nc1cccc2ccccc12 | 3.31% | 64 µg/mL (≈ 181 µM) | 32 µg/mL (≈ 90.5 µM) |
| O=C(Cc1cccc(Oc2ccccc2)c1)Nc1cccc([N+](=O)[O-])c1 | 0.95% | 32 µg/mL (≈ 91.9 µM) | 16 µg/mL (≈ 45.9 µM) |
| O=C(Cc1cccc(Oc2ccccc2)c1)Nc1ccc([N+](=O)[O-])cc1 | 36.4% | 32 µg/mL (≈ 91.9 µM) | 8 µg/mL (≈ 23 µM) |
| O=C(Cc1cccc(Oc2ccccc2)c1)Nc1ccc(Br)cc1 | 15.7% | 64 µg/mL (≈ 167 µM) | 16 µg/mL (≈ 41.9 µM) |
| Cc1ccc(NC(=O)Cc2cccc(Oc3ccccc3)c2)nc1 | 12.2% | 32 µg/mL (≈ 101 µM) | 8 µg/mL (≈ 25.1 µM) |
| O=C(Cc1cccc(Oc2ccccc2)c1)Nc1nccs1 | 39.9% | 32 µg/mL (≈ 103 µM) | 16 µg/mL (≈ 51.6 µM) |
| NNC(=O)c1ccncc1 [ISONIAZID] | 3.51% | 0.0625 µg/mL (≈ 0.456 µM) | 0.0625 µg/mL (≈ 0.456 µM) |
| O=C(Cc1cccc(Oc2ccccc2)c1)Nc1cccc(Cl)c1 | 7.95% | 32 µg/mL (≈ 94.7 µM) | 16 µg/mL (≈ 47.4 µM) |
| O=C(Cc1cccc(Oc2ccc(F)cc2)c1)Nc1cccc(Cl)c1 | 23.5% | 32 µg/mL (≈ 89.9 µM) | 16 µg/mL (≈ 45 µM) |
| O=C(Nc1cccc(Cl)c1)c1ccc(Oc2ccccc2)cc1 | 29.2% | 32 µg/mL (≈ 98.8 µM) | 16 µg/mL (≈ 49.4 µM) |
| O=C(Cc1cccc(Oc2ccccc2)c1)Nc1ccc(C(F)(F)F)cc1 | 10.3% | 32 µg/mL (≈ 86.2 µM) | 8 µg/mL (≈ 21.5 µM) |
| O=C(CCc1cccc(Oc2ccccc2)c1)Nc1cccc(Cl)c1 | 25.1% | 32 µg/mL (≈ 91 µM) | 16 µg/mL (≈ 45.5 µM) |
